Test results taken from ChEMBL document CHEMBL2380248, “Matrix metalloproteinase inhibitors based on the 3-mercaptopyrrolidine core” (J Med Chem, 2013).
The source made the active and inactive calls. The rule behind the calls is not given here.

Experiments:
[1] = target: Matrix metalloproteinase-14 (Homo sapiens, UniProt P50281); test: Inhibition of MMP-14 (unknown origin) using Mca-PLGLDpa-AR-NH2 as substrate preincubated for 30 mins by fluorescence assay; conditions: read-out: Ki(app)
Summary of the method: (§1)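 Fluorogenic assay at 25°C in 50 mM HEPES pH 7.5, 10 mM CaCl2, 200 mM NaCl, 0.01% Brij-35, 5 μM TCEP. Inhibitor in DMSO preincubated 30 min with enzyme (0.2–7 nM), then started with Mca-PLGLDpa-AR-NH2 (4 μL of […] in 50% DMSO); product release followed at λex 328/λem 393 nm.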

Interstitial collagenase = target: T1, Interstitial collagenase (Homo sapiens, UniProt P03956); test: Inhibition of MMP-1 (unknown origin) using Mca-PLGLDpa-AR-NH2 as substrate preincubated for 30 mins by fluorescence assay; conditions: read-out: Ki(app); summary of the method: as §1
T1 sequence (P03956 whole entry): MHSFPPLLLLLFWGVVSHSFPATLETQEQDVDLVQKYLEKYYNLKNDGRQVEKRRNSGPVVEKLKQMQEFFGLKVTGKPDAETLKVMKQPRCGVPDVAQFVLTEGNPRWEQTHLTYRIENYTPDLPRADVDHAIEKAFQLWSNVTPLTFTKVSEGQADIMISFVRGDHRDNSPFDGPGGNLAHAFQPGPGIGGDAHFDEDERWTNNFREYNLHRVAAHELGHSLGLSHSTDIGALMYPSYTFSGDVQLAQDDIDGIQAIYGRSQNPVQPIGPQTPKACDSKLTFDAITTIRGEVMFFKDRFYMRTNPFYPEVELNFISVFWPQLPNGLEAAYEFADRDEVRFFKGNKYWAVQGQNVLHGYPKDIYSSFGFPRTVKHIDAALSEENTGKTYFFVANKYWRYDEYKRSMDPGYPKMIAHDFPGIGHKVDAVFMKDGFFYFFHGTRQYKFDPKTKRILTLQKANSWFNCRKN

Matrilysin = target: T2, Matrilysin (Homo sapiens, UniProt P09237); test: Inhibition of MMP-7 (unknown origin) using Mca-PLGLDpa-AR-NH2 as substrate preincubated for 30 mins by fluorescence assay; conditions: read-out: Ki(app); summary of the method: as §1
T2 sequence (P09237 whole entry): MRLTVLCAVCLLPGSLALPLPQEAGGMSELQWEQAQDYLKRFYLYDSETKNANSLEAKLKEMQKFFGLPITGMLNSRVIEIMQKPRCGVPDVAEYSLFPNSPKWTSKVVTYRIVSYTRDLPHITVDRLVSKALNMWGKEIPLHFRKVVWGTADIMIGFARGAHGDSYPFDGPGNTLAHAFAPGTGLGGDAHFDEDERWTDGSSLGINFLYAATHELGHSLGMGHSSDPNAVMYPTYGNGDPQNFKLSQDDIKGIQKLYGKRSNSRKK

[2] = target: 72 kDa type IV collagenase (Homo sapiens, UniProt P08253); test: Inhibition of MMP-2 (unknown origin) using Mca-PLGLDpa-AR-NH2 as substrate preincubated for 30 mins by fluorescence assay; conditions: read-out: Ki(app); summary of the method: as §1
Stromelysin-1 = Stromelysin-1 (Homo sapiens, UniProt P08254); test: Inhibition of MMP-3 (unknown origin) using Mca-PLGLDpa-AR-NH2 as substrate preincubated for 30 mins by fluorescence assay; conditions: read-out: Ki(app); summary of the method: as §1
[3] = target: T3, Matrix metalloproteinase-9 (Homo sapiens, UniProt P14780); test: Inhibition of MMP-9 (unknown origin) using Mca-PLGLDpa-AR-NH2 as substrate preincubated for 30 mins by fluorescence assay; conditions: read-out: Ki(app); summary of the method: as §1
Collagenase 3 = Collagenase 3 (Homo sapiens, UniProt P45452); test: Inhibition of MMP-13 (unknown origin) using Mca-PLGLDpa-AR-NH2 as substrate preincubated for 30 mins by fluorescence assay; conditions: read-out: Ki(app); summary of the method: as §1
[4] = Cytotoxicity against human MSC assessed as cell killing up to 100 uM after 24 hrs by trypan blue staining-based hemocytometric analysis relative to control
Summary of the method: (§2)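 Low-passage hMSCs grown in αMEM with L-glutamine, penicillin, streptomycin, 20% FBS at 37°C, 5% CO2; fed every three days to 75% confluency, then given fresh media with inhibitor (log panel 1 μM to 100 μM, constant final DMSO) for 24 h. Cells washed with PBS, trypsinized, pelleted, Trypan Blue counted by hemocytometer; normalized to control, triplicate, mean ± SEM; >20% killing deemed cytotoxic.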

[5] = Stability of the compound in alpha-modified minimum essential medium at 10000 x IC50 up to 72 hrs in presence of fetal bovine serum; assay type: ADME; conditions: cattle
Summary of the method: (§3)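 Aliquots then incubated 30 min with MMP-9 (final ~1 nM) in HEPES buffer before substrate addition; relative rates (νi/νo) taken in triplicate and plotted versus time; mean ± SEM.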

[6] = Cytotoxicity against human MSC assessed as reduction in cell number at 100 uM after 24 hrs by trypan blue staining-based hemocytometric analysis relative to control; parameters: scale not given: the % may be the effect or the level left; summary of the method: as §2
[7] = target: T3, Matrix metalloproteinase-9; test: Inhibition of MMP-9 (unknown origin) at 10000 x IC50 incubated up to 72 hrs prior to enzyme addition measured after 30 mins in presence of 20% fetal bovine serum; summary of the method: as §3

Chain of Stromelysin-1 (P08254 whole entry): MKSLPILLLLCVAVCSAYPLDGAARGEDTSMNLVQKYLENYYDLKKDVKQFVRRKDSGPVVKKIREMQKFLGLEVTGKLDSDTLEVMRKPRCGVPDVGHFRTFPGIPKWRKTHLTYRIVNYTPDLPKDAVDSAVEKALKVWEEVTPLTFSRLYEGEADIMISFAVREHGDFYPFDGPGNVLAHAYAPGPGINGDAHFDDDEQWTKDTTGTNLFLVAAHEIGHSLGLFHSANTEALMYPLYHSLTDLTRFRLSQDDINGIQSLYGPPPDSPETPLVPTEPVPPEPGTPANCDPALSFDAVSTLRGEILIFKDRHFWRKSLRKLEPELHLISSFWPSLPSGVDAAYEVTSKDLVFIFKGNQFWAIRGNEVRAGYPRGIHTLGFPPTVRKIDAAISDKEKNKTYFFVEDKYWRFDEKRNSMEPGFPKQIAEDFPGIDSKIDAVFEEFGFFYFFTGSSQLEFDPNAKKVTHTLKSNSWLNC
Chain of 72 kDa type IV collagenase (P08253 whole entry): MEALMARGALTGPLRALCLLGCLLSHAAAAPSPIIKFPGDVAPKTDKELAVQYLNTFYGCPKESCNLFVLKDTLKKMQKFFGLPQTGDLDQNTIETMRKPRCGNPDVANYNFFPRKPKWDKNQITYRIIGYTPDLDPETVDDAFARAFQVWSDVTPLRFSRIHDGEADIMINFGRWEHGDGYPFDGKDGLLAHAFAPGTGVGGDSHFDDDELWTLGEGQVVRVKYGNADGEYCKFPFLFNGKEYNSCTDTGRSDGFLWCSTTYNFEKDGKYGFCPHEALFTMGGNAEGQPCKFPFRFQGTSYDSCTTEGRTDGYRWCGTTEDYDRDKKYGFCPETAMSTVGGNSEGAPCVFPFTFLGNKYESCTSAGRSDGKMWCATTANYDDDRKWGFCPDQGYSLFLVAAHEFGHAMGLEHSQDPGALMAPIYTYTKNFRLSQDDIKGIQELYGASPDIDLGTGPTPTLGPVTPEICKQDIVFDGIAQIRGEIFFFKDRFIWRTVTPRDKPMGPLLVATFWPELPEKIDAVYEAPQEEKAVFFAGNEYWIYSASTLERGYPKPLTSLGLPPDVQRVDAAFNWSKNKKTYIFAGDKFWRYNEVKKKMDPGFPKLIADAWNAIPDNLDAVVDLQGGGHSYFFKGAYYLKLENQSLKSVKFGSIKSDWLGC
T3 sequence (P14780 whole entry): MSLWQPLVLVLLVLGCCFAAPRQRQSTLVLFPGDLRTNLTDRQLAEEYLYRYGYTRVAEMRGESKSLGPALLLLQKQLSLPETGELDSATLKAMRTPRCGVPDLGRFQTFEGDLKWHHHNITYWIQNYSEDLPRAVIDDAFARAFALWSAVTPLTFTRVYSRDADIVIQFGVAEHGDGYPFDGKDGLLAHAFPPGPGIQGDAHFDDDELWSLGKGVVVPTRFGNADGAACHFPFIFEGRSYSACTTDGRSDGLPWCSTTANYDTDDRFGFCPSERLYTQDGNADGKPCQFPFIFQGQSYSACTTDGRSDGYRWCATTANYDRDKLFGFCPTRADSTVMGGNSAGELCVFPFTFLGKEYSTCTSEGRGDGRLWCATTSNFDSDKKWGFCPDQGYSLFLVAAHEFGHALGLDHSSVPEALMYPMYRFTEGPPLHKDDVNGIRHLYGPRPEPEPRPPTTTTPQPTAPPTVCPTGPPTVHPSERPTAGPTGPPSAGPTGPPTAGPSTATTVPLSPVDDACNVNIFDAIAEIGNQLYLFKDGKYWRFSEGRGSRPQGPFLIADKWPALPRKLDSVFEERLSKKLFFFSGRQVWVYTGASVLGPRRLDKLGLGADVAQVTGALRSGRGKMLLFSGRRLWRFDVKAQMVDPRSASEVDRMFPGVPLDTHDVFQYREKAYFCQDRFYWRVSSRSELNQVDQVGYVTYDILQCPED

Ki [1] [nM]	Ki (Interstitial collagenase) [nM]	Ki (Matrilysin) [nM]	Ki [2] [nM]	Ki (Stromelysin-1) [nM]	Ki [3] [nM]	Ki (Collagenase 3) [nM]	Stability [5]	inhibition [7]	SMILES	Activity [4]	Activity [6] [%]
25000	> 200000	> 200000	25000	> 200000	> 1600	> 100000	–	–	O=S(=O)(N[C@@H]1CCC[C@@H]1S)c1ccc(Oc2ccccc2)cc1	–	–
68	–	> 100000	430	–	280	160	–	–	O=S(=O)(N[C@H]1CCC[C@H]1S)c1ccc(Oc2ccccc2)cc1	–	–
31	2100	> 100000	4.6	> 200000	38	17	–	–	O=S(=O)(N[C@H]1CCC[C@@H]1S)c1ccc(Oc2ccccc2)cc1	–	–
10	–	36000	67	> 100000	42	10	–	–	O=S(=O)(N[C@@H]1CCC[C@H]1S)c1ccc(Oc2ccccc2)cc1	–	–
–	50000	> 200000	–	–	–	–	–	–	O=S(=O)(N[C@H]1CNC[C@@H]1S)c1ccc(Oc2ccccc2)cc1	–	–
–	6300	4100	–	–	–	–	–	–	O=S(=O)(N[C@@H]1CNC[C@H]1S)c1ccc(Oc2ccccc2)cc1	–	–
6.2	99	91	14	990	5.7	–	–	–	CNC(=O)[C@H](Cc1ccccc1)NC(=O)[C@@H](CC(C)C)S[C@H]1CN(C(C)=O)C[C@H]1S (mixture of isomers)	–	–
70	110	50	17	300	4.9	–	–	–	CNC(=O)[C@H](Cc1ccccc1)NC(=O)[C@@H](CC(C)C)S[C@H]1CN(C(=O)CN2C(=O)c3ccccc3C2=O)C[C@H]1S (mixture of isomers)	–	–
6	75	12	8.5	31	3.9	–	–	–	CNC(=O)[C@H](Cc1ccccc1)NC(=O)[C@@H](CC(C)C)S[C@H]1CN(C(=O)CCCN2C(=O)c3ccccc3C2=O)C[C@H]1S (mixture of isomers)	–	–
7	52	11	1.7	1.9	0.98	–	–	–	CNC(=O)[C@H](Cc1ccccc1)NC(=O)[C@@H](CC(C)C)S[C@H]1CN(C(=O)CCCCCN2C(=O)c3ccccc3C2=O)C[C@H]1S (mixture of isomers)	–	–
310	260	230	200	4100	5.3	–	–	–	CNC(=O)[C@H](Cc1ccccc1)NC(=O)[C@@H](CC(C)C)S[C@H]1CNC[C@H]1S (mixture of isomers)	–	–
–	–	> 12000	–	–	–	–	–	–	O=C(NCCN1C(=O)c2ccccc2C1=O)N1C[C@H](NS(=O)(=O)c2ccc(Oc3ccccc3)cc2)[C@@H](S)C1 (racemic)	<= 20%	–
410	> 100000	> 20000	810	–	970	200	–	–	O=S(=O)(N[C@@H]1CCC[C@@H]1S)c1ccc(Oc2ccccc2)cc1 (racemic)	–	–
3000	> 20000	> 50000	7200	> 200000	9600	3400	–	–	O=S(=O)(N[C@H]1CCC[C@@H]1S)c1ccccc1 (racemic)	–	–
1200	10000	–	240	10000	630	230	–	–	O=S(=O)(N[C@H]1CCC[C@@H]1S)c1ccc(-c2ccccc2)cc1 (racemic)	–	–
18	3400	> 20000	18	–	25	15	Stable	–	O=S(=O)(N[C@H]1CCC[C@@H]1S)c1ccc(Oc2ccccc2)cc1 (racemic) [listing 1 of 2 here]	<= 20%	40
> 200000	> 200000	> 200000	50000	> 200000	200000	100000	–	–	O=S(=O)(N[C@H]1CCC[C@@H]1O)c1ccc(Oc2ccccc2)cc1 (racemic)	–	–
> 25000	> 200000	5700	5700	> 200000	4300	28000	–	–	O=C(N[C@H]1CCC[C@@H]1S)c1ccc(Oc2ccccc2)cc1 (racemic)	–	–
–	25000	> 25000	–	–	–	–	–	–	O=S(=O)(N[C@H]1CNC[C@@H]1S)c1ccc(Oc2ccccc2)cc1 (racemic)	–	–
–	–	> 25000	–	–	–	–	Stable	–	NC(=O)N1C[C@H](NS(=O)(=O)c2ccc(Oc3ccccc3)cc2)[C@@H](S)C1 (racemic)	<= 20%	–
–	–	> 25000	–	–	1.1	–	–	–	CN([C@H]1CN(C(N)=O)C[C@@H]1S)S(=O)(=O)c1ccc(Oc2ccccc2)cc1 (racemic)	–	–
–	> 6000	–	–	–	–	–	Stable	–	CC(=O)NCCCCCC(=O)N1C[C@H](NS(=O)(=O)c2ccc(Oc3ccccc3)cc2)[C@@H](S)C1 (racemic)	<= 20%	–
6.6	> 3000	–	3.1	–	3.6	–	Stable	Active	Cl.NCCCCCC(=O)N1C[C@H](NS(=O)(=O)c2ccc(Oc3ccccc3)cc2)[C@@H](S)C1 (racemic)	<= 20%	–
85000	> 50000	> 100000	7000	> 100000	30000	> 200000	–	–	NCCCCCC(=O)N1C[C@H](NS(=O)(=O)c2ccc(Oc3ccccc3)cc2)[C@@H](O)C1 (racemic)	–	–
–	–	–	–	–	–	–	–	Active	O=S(=O)(N[C@H]1CCC[C@@H]1S)c1ccc(Oc2ccccc2)cc1 (racemic) [listing 2 of 2 here]	–	–
